Source: PubChem BioAssay (several laboratories)
HCV core dimer: inhibitors of HCV core protein dimerization, primary screen, biochemical, TR-FRET, high-throughput. TR-FRET GST/Flag-core106 dimerization, 1536-well. inhibition, % at 5 µM. 300,000 compounds, 0.33% hits. AID 1899, 2009;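 active means inhibition above the mean of all tested compounds plus 3 SD, set per screening campaign, cut at about 45% in these data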
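System: GST-tagged and Flag-tagged HCV core protein residues 1-106 / Input: core106 proteins, GST 13.5 nM and Flag 17 nM / Buffer or medium: KF-containing HEPES buffer, pH 7.45, DTT, CHAPS, BSA / Probe or stimulus: Eu-anti-GST and XL665-anti-Flag labelled anti-tag antibodies / Schedule: 4 h, 22.5 °C incubation / Technique: TR-FRET 671 and 617 nm emission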
ABHD5-PLIN5 inh: ABHD5-PLIN5 interaction inhibitors, primary screen, cell lysate, split luciferase complementation, luminescence. Perilipin-5 (Homo sapiens) + 1-acylglycerol-3-phosphate O-acyltransferase ABHD5 (Homo …. Split G. princeps luciferase complementation, 4 h. 360,000 compounds, 0.78% hits. inhibition, % at 4 µM;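 active means inhibition above the mean inhibition across every tested compound plus 3 SD, cut at about 22% in these data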;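 further: 0% = DMSO only wells and the 100% control is not disclosed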
Target sequence (Q00G26 whole entry, looked up): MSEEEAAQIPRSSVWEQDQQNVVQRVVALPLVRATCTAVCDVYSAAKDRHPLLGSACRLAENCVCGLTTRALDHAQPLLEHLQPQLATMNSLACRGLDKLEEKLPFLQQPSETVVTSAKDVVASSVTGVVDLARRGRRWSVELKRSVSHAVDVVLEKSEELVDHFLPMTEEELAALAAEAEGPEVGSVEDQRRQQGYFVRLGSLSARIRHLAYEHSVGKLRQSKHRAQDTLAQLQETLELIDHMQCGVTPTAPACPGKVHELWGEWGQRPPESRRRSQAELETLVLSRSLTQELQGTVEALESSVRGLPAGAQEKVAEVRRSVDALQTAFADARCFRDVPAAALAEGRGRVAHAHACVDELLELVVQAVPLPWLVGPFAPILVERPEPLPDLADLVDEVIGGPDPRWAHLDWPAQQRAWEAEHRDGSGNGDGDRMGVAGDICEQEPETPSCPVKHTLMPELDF
Target sequence (Q8WTS1 whole entry, looked up): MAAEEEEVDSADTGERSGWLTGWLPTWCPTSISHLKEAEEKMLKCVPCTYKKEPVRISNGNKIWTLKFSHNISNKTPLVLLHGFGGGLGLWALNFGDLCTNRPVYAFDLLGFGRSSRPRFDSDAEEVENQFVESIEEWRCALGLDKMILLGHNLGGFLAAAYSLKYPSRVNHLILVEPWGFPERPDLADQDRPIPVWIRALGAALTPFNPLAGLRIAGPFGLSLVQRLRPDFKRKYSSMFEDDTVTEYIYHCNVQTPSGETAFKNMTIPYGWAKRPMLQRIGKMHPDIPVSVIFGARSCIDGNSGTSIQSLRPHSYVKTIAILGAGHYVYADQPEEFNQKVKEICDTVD
NadD inh: inhibitors of S. aureus NadD, primary screen, biochemical, colorimetric, uHTS; 360,000 compounds, 0.78% hits; AID 602399, 2012; purified NadD enzyme, colorimetric absorbance read-out; Nicotinate-nucleotide adenylyltransferase NadD (Staphylococcus aureus N315); inhibition, % at 20 µM; in the data active means inhibition above about 26%
rCAG binder: binders of r(CAG) RNA repeats, primary screen, biochemical, fluorescence; r(CAG) RNA repeat, TO-PRO-1 dye displacement fluorescence; inhibition, % at 3 µM; AID 651821, 2012; 370,000 compounds, 1.3% hits;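 active means inhibition above the plate cutoff, the mean of all test compounds on that plate plus 3 SD, cut at about 35% in these data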;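 further: 0% = DMSO alone and 100% = 100 µM mitoxantrone as full dye displacement; higher means more dye released from RNA so lower well fluorescence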
NadD inh conf: inhibitors of S. aureus NadD, confirmation, biochemical, colorimetric, single concentration; shares compounds with NadD inh; purified S. aureus NadD, colorimetric enzyme assay; inhibition, % at 20 µM; 2,000 compounds, 13% hits; in the data active means inhibition mostly above about 42%, no sharp cut-off; inactive means mostly below about 42%
rCAG binder conf: small molecules binding CAG repeat RNA – biochemical, fluorescence, confirmation. 4,300 compounds, 70% hits. AID 652065, 2013. shares compounds with rCAG binder. inhibition, % at 3 µM. r(CAG) RNA repeat, TO-PRO-1 dye displacement fluorescence;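 active means inhibition above a per-plate cutoff, the mean inhibition of sample wells plus 3 SD, cut at about 35% in these data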;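 further: loss of TO-PRO-1 fluorescence as compound displaces dye from 1x1 AA loop RNA; 0% = DMSO only wells and 100% = 100 µM mitoxantrone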
DNA CAG counter: displacement of TO-PRO-1 from CAG DNA duplex, counter-screen for rCAG RNA repeat binder project, biochemical, fluorescence, TO-PRO-1 dye, d(CAG) DNA oligo; shares compounds with rCAG binder; d(CAG) DNA oligo TO-PRO-1 dye displacement; inhibition, % at 3 µM; 4,300 compounds, 94% hits;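 active means inhibition above its plate's cutoff, the mean test-well inhibition plus 3 SD, cut at about 4.8% in these data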;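 further: 0% = DNA dye mix with DMSO and 100% = 100 µM mitoxantrone; hits displace the dye from DNA and so lower well fluorescence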
* hit, by the source's call. In the library only some 2.6% were active in any assay of this set; here they are far more common.

For COCc1cc(=O)n2[nH]c(-c3ccsc3-n3c(C)ccc3C)cc2n1 the results were HCV core dimer 10.1, ABHD5-PLIN5 inh 6.1, NadD inh 56.1*, rCAG binder 40.5*, NadD inh conf 42.8*, rCAG binder conf 39.4* and DNA CAG counter 17.4*.
CNS(=O)(=O)c1cccc(C(=O)OCC(=O)NC(C)CCc2ccccc2)c1 (configuration not stated) was read as HCV core dimer -1.0, ABHD5-PLIN5 inh 6.8, NadD inh -5.0 and rCAG binder -0.7.
Screening CC(Nc1nc(=S)nc(Nc2ccc(F)cc2)[nH]1)c1ccccc1 (configuration not stated) returned HCV core dimer 13.7, ABHD5-PLIN5 inh -26.2, NadD inh 31.2*, rCAG binder 67.5*, NadD inh conf 36.8, rCAG binder conf 9.6 and DNA CAG counter 11.7*.
Screening CCCOc1ccc(NC(=O)C2CC(=O)N3CCCN=C3S2)cc1 (configuration not stated) returned HCV core dimer 7.3, ABHD5-PLIN5 inh -16.5, NadD inh -6.5 and rCAG binder 12.8.
Screening COc1ccc(O)c(C(=O)c2cc(SCC(=O)O)c3nc4sc5c(c4c(=O)n3c2)CCCC5)c1 returned HCV core dimer 27.4, ABHD5-PLIN5 inh -4.9, NadD inh 45.8*, rCAG binder 41.8*, NadD inh conf 36.2, rCAG binder conf 89.2* and DNA CAG counter 62.8*.
Screening COc1cccc2sc(N(CCN(C)C)C(=O)/C=C/c3cccs3)nc12 returned HCV core dimer -8.0, ABHD5-PLIN5 inh 19.8, NadD inh -1.5 and rCAG binder -2.4.
For O=C(C[C@H]1C[C@@H]2c3cc(NC(=O)Nc4ccccc4F)ccc3O[C@@H]2[C@H](CO)O1)NCc1ccccn1 the results were ABHD5-PLIN5 inh -4.3, NadD inh 7.1 and rCAG binder 2.9.
Screening O=C(C(=O)N1CCN(C(=O)C2CCCC2)CC1)c1cccc(C(F)(F)F)c1 returned rCAG binder 1.4.
For COc1ccc(-c2ccc3[nH]c4c(c3c2)CCN2C(=O)[C@@H]([C@H](C)O)[C@@H](N(C)C(=O)Nc3ccc(F)cc3)C[C@@H]42)cc1 the results were ABHD5-PLIN5 inh 7.4, NadD inh -2.8 and rCAG binder 18.4.
For O=C(N/N=C/c1cccc(F)c1)c1cc(-c2ccco2)nc2ccccc12 the results were HCV core dimer 73.5*, ABHD5-PLIN5 inh -0.6, NadD inh 52.5*, rCAG binder 45.2*, NadD inh conf 81.0*, rCAG binder conf 40.8* and DNA CAG counter 26.2*.
For COC(=O)C[C@H]1C=C[C@H](NC(=O)Nc2ccccc2)[C@@H](CO)O1 the results were ABHD5-PLIN5 inh 8.2 and rCAG binder 3.1.
For O=C(O)CSc1cc(C(=O)c2ccccc2O)cn2c(=O)c3c(-c4ccccc4)csc3nc12 the results were HCV core dimer 54.5*, ABHD5-PLIN5 inh 0.9, NadD inh 38.0*, rCAG binder 52.5*, NadD inh conf 57.2*, rCAG binder conf 90.2* and DNA CAG counter 74.3*.
Cc1cc(C)c2nc(NNC(=O)c3ccc(S(=O)(=O)N4CC(C)CC(C)C4)cc3)sc2c1 (configuration not stated) was read as HCV core dimer 38.4, ABHD5-PLIN5 inh 29.0*, NadD inh 34.4*, rCAG binder 42.7*, NadD inh conf 23.8, rCAG binder conf 48.7* and DNA CAG counter 24.4*.
Screening CN(CCC#N)C(=O)COC(=O)c1c2c(nc3ccccc13)/C(=C/c1ccco1)CC2 returned HCV core dimer 52.8*, ABHD5-PLIN5 inh 18.6, NadD inh 49.7*, rCAG binder 68.9*, NadD inh conf 57.8*, rCAG binder conf 51.8* and DNA CAG counter 28.5*.
Cc1cccc2sc(NNC(=O)c3ccc(S(=O)(=O)N4CC(C)CC(C)C4)cc3)nc12 (configuration not stated) was read as HCV core dimer 25.9, ABHD5-PLIN5 inh 38.4*, NadD inh 58.0*, rCAG binder 66.3*, NadD inh conf 54.1*, rCAG binder conf 62.9* and DNA CAG counter 29.7*.
`COc1ccc(/C=C2/SC(=O)N(CCNC(=O)C3CC(=O)N(Cc4ccccc4)C3)C2=O)cc1` (configuration not stated) gave ABHD5-PLIN5 inh -3.5, NadD inh -1.4 and rCAG binder 4.7.
Cn1c(C(=O)N2CCN(c3nc4ccccc4s3)CC2)cc2sccc21 was read as HCV core dimer 1.6, ABHD5-PLIN5 inh -9.8, NadD inh -4.8 and rCAG binder 3.9.
`COc1ccc(Oc2c(Br)cnn(Cc3cccc4ccccc34)c2=O)cc1` gave rCAG binder 6.2.
N#C/C(=C(/O)CN1CCN(c2ccccc2F)CC1)c1nc(-c2ccccc2)cs1 was read as HCV core dimer -10.0, ABHD5-PLIN5 inh -6.1, NadD inh 31.3*, rCAG binder 58.2*, NadD inh conf 25.4, rCAG binder conf 49.5* and DNA CAG counter 16.2*.
For CCc1nnc(NC(=O)c2cc(-c3ccco3)nc3ccccc23)s1 the results were HCV core dimer 73.3*, ABHD5-PLIN5 inh 0.0, NadD inh 80.9*, rCAG binder 36.3*, NadD inh conf 43.5, rCAG binder conf 23.1 and DNA CAG counter 16.2*.
For CC(=O)c1cccc(NC(=S)N2CCN(S(=O)(=O)c3ccc(F)cc3)CC2)c1 the results were HCV core dimer 13.4, ABHD5-PLIN5 inh -10.9, NadD inh -1.2 and rCAG binder 9.1.
Cc1ccc2nc(NNC(=O)c3ccc(S(=O)(=O)N4CCc5ccccc5C4)cc3)sc2c1 was read as HCV core dimer 38.2, ABHD5-PLIN5 inh 33.8*, NadD inh 58.6*, rCAG binder 51.0*, NadD inh conf 56.2*, rCAG binder conf 60.2* and DNA CAG counter 29.1*.
For COc1ccccc1N1CSC2=C(C#N)C(c3ccc(SC)cc3)CC(=O)N2C1 (configuration not stated) the results were HCV core dimer 13.1, ABHD5-PLIN5 inh -25.0, NadD inh 35.1*, rCAG binder 40.0*, NadD inh conf 38.7, rCAG binder conf 46.6* and DNA CAG counter 18.7*.
Screening COc1cccc(C(=O)N2CCC[C@H]2C(=O)N2CCC[C@H]2C(=O)N[C@H](C)c2ccccc2)c1 returned ABHD5-PLIN5 inh 3.7, NadD inh -0.7 and rCAG binder -0.5.
